In ChEMBL document CHEMBL1131222, “Novel thieno[2,3-d][1,3]oxazin-4-ones as inhibitors of human leukocyte elastase” (J Med Chem, 1998):

Legend:
[1] = Alkaline hydrolysis rate (logk-OH); format: ADME; conditions: 50 mM CAPS, pH 10.5 or 11.5, 25 °C
How it was run: (§1)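 Thienooxazinone loss followed spectrophotometrically at a fixed wavelength (330–355 nm) in 50 mM CAPS, pH 10.5 or 11.5, 25 °C. Final inhibitor concentration 10–25 μM, 5% final DMSO. Curves analysed as first-order reactions. For some compounds at pH 10.5, reverse-phase HPLC aliquots were taken every 3 h over 24 h, with peak areas at 240 nm fitted to a first-order equation.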

[2] = Alkaline hydrolysis rate (k-OH); format: ADME; how it was run: as §1
Neutrophil elastase [3] = target: T1, Neutrophil elastase (Homo sapiens, UniProt P08246); assay: Steady state inhibition constant for Human Leukocyte Elastase inhibition
T1 sequence (P08246 whole entry): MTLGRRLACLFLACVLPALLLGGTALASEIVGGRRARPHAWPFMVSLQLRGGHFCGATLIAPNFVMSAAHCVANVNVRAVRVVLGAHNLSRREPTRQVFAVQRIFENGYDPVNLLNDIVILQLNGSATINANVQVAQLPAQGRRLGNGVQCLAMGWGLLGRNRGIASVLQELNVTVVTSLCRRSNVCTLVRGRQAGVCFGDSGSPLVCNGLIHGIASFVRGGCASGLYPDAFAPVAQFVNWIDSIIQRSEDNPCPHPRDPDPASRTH
How it was run: (§2)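 Progress-curve assay at 25 °C with HLE purified from human leukocytes, in 50 mM sodium phosphate, 500 mM NaCl, pH 7.8. Substrate was MeOSuc-Ala-Ala-Pro-Val-pNA (200 μM final, 405 nm, 30–75 min) or, for a few inhibitors, Suc-Ala-Ala-Pro-Val-AMC (125 μM final, ex 340/em 460 nm, 4–5 min). […] Curves were fitted by slow-binding kinetics (k_obs = k_on'[I] + k_off).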

Neutrophil elastase [4] = target: T1, Neutrophil elastase; assay: Negative logarithm of steady state constant Ki for enzyme-inhibitor complex Human Leukocyte Elastase inhibition; how it was run: as §2
[5] = target: T2, Neutrophil elastase (Homo sapiens) (UniProt P08246); assay: Second order rate constant for enzyme-inhibitor complex Human Leukocyte Elastase inhibition was determined; how it was run: as §2
T2 sequence (whole entry): T1 sequence (P08246 whole entry)

[6] = target: T2, Neutrophil elastase (Homo sapiens)

SMILES | Log kOH- [1] | kOH- [2] | Ki (Neutrophil elastase [3]) | Ki (Neutrophil elastase [4]) | kon (10e3* M-1 s-1) [5] | koff [6] | Kon (10e3* M-1 s-1) [5]
CC(C)COc1nc2sc3c(c2c(=O)o1)CCCC3 | 0.26 | 1.83 M⁻¹ s⁻¹ | 51 nM | 51.3 nM |  |  | 
Cc1sc2nc(OCC(C)C)oc(=O)c2c1C | 0.41 | 2.55 M⁻¹ s⁻¹ | 133 nM | 135 nM |  |  | 
Cc1sc2nc(N3CCOCC3)oc(=O)c2c1C | -1.07 | 0.085 M⁻¹ s⁻¹ |  |  | < 0.6 |  | 
O=c1oc(N2CCOCC2)nc2sc3c(c12)CCCC3 | -1.08 | 0.083 M⁻¹ s⁻¹ |  |  | < 0.8 |  | 
CCN(CC)c1nc2sc(C)c(C)c2c(=O)o1 | -1.63 | 0.023 M⁻¹ s⁻¹ |  |  | < 0.6 |  | 
CC(C)Nc1nc2sc3c(c2c(=O)o1)CCCC3 | -0.49 | 0.323 M⁻¹ s⁻¹ | 145 nM | 145 nM |  |  | 
CN(c1nc2sc3c(c2c(=O)o1)CCCC3)C1CCCCC1 |  |  |  |  | < 0.6 |  | 
Cc1sc2nc(NC(C)C)oc(=O)c2c1C | -1.14 | 0.073 M⁻¹ s⁻¹ | 75.5 nM | 75.9 nM | 1.13 | 0.85 | 
Cc1sc2nc(N(C)C3CCCCC3)oc(=O)c2c1C | -1.11 | 0.077 M⁻¹ s⁻¹ |  |  |  |  | < 0.8
Cc1sc2nc(SCc3ccccc3)oc(=O)c2c1C | -0.16 | 0.69 M⁻¹ s⁻¹ | 101 nM | 100 nM |  |  | 
CSc1nc2sc(C)c(C)c2c(=O)o1 | 0.22 | 1.65 M⁻¹ s⁻¹ | 35 nM | 34.7 nM |  |  | 
COC(=O)CSc1nc2sc(C)c(C)c2c(=O)o1 | 0.01 | 1.03 M⁻¹ s⁻¹ | 238 nM | 240 nM | 0.685 | 1.63 | 
COC(=O)CSc1nc2sc3c(c2c(=O)o1)CCCC3 | -0.04 | 0.92 M⁻¹ s⁻¹ | 17.9 nM | 17.8 nM |  |  | 
CC(C)Nc1nc2sccc2c(=O)o1 | -0.48 | 0.332 M⁻¹ s⁻¹ | 41.8 nM | 41.7 nM |  |  | 
O=c1oc(SCc2ccccc2)nc2sc3c(c12)CCCC3 | -0.45 | 0.355 M⁻¹ s⁻¹ | 290 nM | 288 nM |  |  | 

Continued, values first:

Log kOH- [1] | kOH- [2] | Ki (Neutrophil elastase [3]) | Ki (Neutrophil elastase [4]) | kon (10e3* M-1 s-1) [5] | koff [6] | Kon (10e3* M-1 s-1) [5] | SMILES
-0.22 | 0.59 M⁻¹ s⁻¹ | 5.7 nM | 5.75 nM |  |  |  | CCSc1nc2sc3c(c2c(=O)o1)CCCC3
0.44 | 2.77 M⁻¹ s⁻¹ | 1.36 nM | 1.35 nM |  |  |  | CCOc1nc2sc3c(c2c(=O)o1)CCCC3
0.39 | 2.48 M⁻¹ s⁻¹ | 4.02 nM | 3.98 nM |  |  |  | CCCOc1nc2sc(C)c(C)c2c(=O)o1
0.45 | 2.82 M⁻¹ s⁻¹ | 10.7 nM | 10.7 nM |  |  |  | CCOc1nc2sc(C)c(C)c2c(=O)o1
-1.59 | 0.025 M⁻¹ s⁻¹ | 16.3 nM | 16.2 nM |  |  |  | CCN(CC)c1nc2sc3c(c2c(=O)o1)CCCC3
0.21 | 1.63 M⁻¹ s⁻¹ | 5.74 nM | 5.75 nM | 272 | 15.6 |  | CSc1nc2sc3c(c2c(=O)o1)CCCC3
0.44 | 2.75 M⁻¹ s⁻¹ | 1.43 nM | 1.45 nM |  |  |  | CCCOc1nc2sc3c(c2c(=O)o1)CCCC3
0.47 | 2.98 M⁻¹ s⁻¹ | 5.61 nM | 5.62 nM |  |  |  | CCOc1nc2scc(C(C)C)c2c(=O)o1
0.1 | 1.27 M⁻¹ s⁻¹ | 2.73 nM | 2.75 nM |  |  |  | CCSc1nc2sc(C)c(C)c2c(=O)o1
